From ChEMBL document CHEMBL1782055, “2,3-dideoxy hex-2-enopyranosid-4-uloses as promising new anti-tubercular agents: design, synthesis, biological evaluation and SAR studies” (Eur J Med Chem, 2011)

Key:
Format in all cases: functional
[1] = test system: Mycobacterium tuberculosis; experiment: Antitubercular activity against rifampin and isoniazid-resistant Mycobacterium tuberculosis TB-1678/05 after 24 hrs by BACTEC radiometric susceptibility assay; details: TB-1678/05, 24 h
Method in brief: (§1)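 BACTEC radiometric assay in 7H12 (12B) medium with 14C-palmitic acid as substrate; 14CO2 output read daily as Growth Index (GI) at 37 °C ± 1 °C. H37Rv inoculum grown in 12B vial to GI around 300. Compounds dissolved in DMSO. Control vial held 1:100 diluted bacterial suspension. Reading continued until control GI reached 30 or more. Daily change in GI compared with control to set susceptibility and MIC.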

[2] = test system: Mycobacterium tuberculosis; experiment: Antitubercular activity against isoniazid-resistant Mycobacterium tuberculosis 433 after 24 hrs by BACTEC radiometric susceptibility assay; details: Mycobacterium tuberculosis, 433, 24 h; method in brief: as §1
[3] = test system: Mycobacterium tuberculosis; experiment: Antitubercular activity against rifampin and isoniazid-resistant Mycobacterium tuberculosis 2643 after 24 hrs by BACTEC radiometric susceptibility assay; details: Mycobacterium tuberculosis, 2643, 24 h; method in brief: as §1
[4] = test system: Mycobacterium tuberculosis; experiment: Antitubercular activity against ethambutol-resistant Mycobacterium tuberculosis TB-2506/06 after 24 hrs by BACTEC radiometric susceptibility assay; details: TB-2506/06, 24 h; method in brief: as §1

Measured: MIC

CC(C)CCO[C@@H]1C=CC(=O)[C@@H](COC(=O)C(C)(C)C)O1
1.56 µg/mL: all assays above
